# S100A4 MyoIIA = S100A4-myosin IIA interaction inhibition; S100A4/TAMRA-MyoIIA peptide fluorescence polarization; 0.14% of 360,000 active; AID 652163; inhibition, % at 10.7 µM;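 active means mean inhibition of at least 70% across replicates, with every replicate also reaching that level; inconclusive means mean inhibition reaches 70% but some replicates fall short; inactive means mean inhibition below 70%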
# Target sequence (P26447 whole entry, looked up): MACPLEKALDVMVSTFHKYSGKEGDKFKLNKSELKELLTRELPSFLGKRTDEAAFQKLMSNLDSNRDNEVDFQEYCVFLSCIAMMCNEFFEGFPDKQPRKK
#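 Material: S100A4 monomer (human). Medium: Calcium-containing HEPES buffer, pH 7.2. Probe or stimulus: labelled myosin peptide probe, 5 nM. Compound dosing: one concentration per compound. Timing: polarization read 5 min after assay mix addition, stable 5–60 min. Benchmarks: DMSO as neutral control, TFP as positive control.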
# DENV2 CPE = protects cells from dengue virus 2 cytopathic effect | 1.7% of 350,000 active | AID 651640 | DENV2-infected cells, cytopathic effect rescue, plate reader | CPE inhibition, % at 9.99 µM; in the data active means CPE inhibition above about 20%, passing the limit was not always enough; inconclusive means no clear call, values can overlap the other calls; tested in BHK-21 cells;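 further: 0% = median of neutral control wells and 100% = median of positive control wells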
# Xi reactivation = reactivates the inactive X chromosome in mouse fibroblasts | XiGFP mouse fibroblasts, % GFP-positive cells imaging, 3 d; cells co-treated with 5-aza-dC sensitizer; scaled so ellipticine positive control = 100% | activation, % at 7.58 µM | 0.055% of 360,000 active | AID 743238;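 active means mean normalized replicate activation at least 10% and every replicate at or above 10%; inconclusive means only one of the two criteria met; inactive means mean below 10% and not all replicates reach 10%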;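 further: 0% = median of on-plate neutral control wells and 100% = ellipticine 6 µM median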
#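 System: SV40-immortalized XiGFP fibroblast cells, line 68-5-11 / Incubation: 3-day compound exposure, then 15 min fixation at room temperature / Compound: single concentration per compound, delivered by pin transfer / Buffer or medium: DMEM plus 5-aza-dC sensitizer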
# E-selectin induc = induces E-selectin expression in human endothelial cells | activation, % at 7.58 µM | 0.37% of 260,000 active | P16581 | HUVEC E-selectin immunofluorescence imaging; normalized: neutral wells 0, TNF-alpha wells 100;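 active means mean E-selectin-positive cell signal at least 10% of the positive control, reached in at least 60% of replicates, without over 20% cell loss; inconclusive means no rule given, readout overlaps actives, possibly toxicity-flagged; inactive means the rest, including those meeting only one limit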
#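 System: HUVEC / Compound: single concentration / Signal: immunofluorescence imaging / Read-out: percent E-selectin-positive cells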
# The depositor's hits bear a star; ? = inconclusive; . = not tested or not shown. Compounds with a hit are over-represented: about 2% of the library has one in this group of screens.
SMILES,S100A4 MyoIIA,DENV2 CPE,Xi reactivation,E-selectin induc
CCCNC(=O)[C@H]1[C@H](CO)[C@H]2Cn3c(cccc3=O)[C@@H]1N2Cc1cc(F)ccc1F,5,-7,1,0
CC(C)NC(=O)N[C@@H]1C=C[C@@H](CC(=O)NC2Cc3ccccc3C2)O[C@H]1CO,4,15,0,1
N#Cc1c(Nc2ccccc2)[n+]([O-])c2ccc(Cl)cc2[n+]1[O-],-2,21*,0,0
COc1ccc(NC(=O)N(C)C[C@@H]2OCCCC[C@@H](C)Oc3ccc(NS(=O)(=O)c4ccc(Cl)cc4)cc3C(=O)N([C@H](C)CO)C[C@@H]2C)cc1,139*,-1,0,0
C[C@@H]1CCCCO[C@H](CN(C)C(=O)Nc2ccc3c(c2)OCO3)[C@@H](C)CN([C@H](C)CO)C(=O)c2cc(NS(=O)(=O)c3ccc(Cl)cc3)ccc2O1,2,25*,0,0
CSc1cccc(NC(=O)C2CCN(S(=O)(=O)c3ccc4c(c3)NC(=O)CO4)CC2)c1,86*,-5,0,.
C[C@@H]1CN([C@@H](C)CO)C(=O)c2cc(NC(=O)c3ccncc3)ccc2O[C@@H](C)CCCCO[C@@H]1CN(C)C(=O)Cc1ccccc1,-9,4,0,0
COc1cccc(NC(=O)Cn2c(=O)oc3ccccc32)c1,-2,.,.,.
O=S(=O)(NCc1csc(-c2cccs2)n1)c1cccc(C(F)(F)F)c1,-8,-4,0,60*
COc1ccc(NC(=O)N2CCCCN3[C@H](C2)[C@@H](c2ccc(-c4ccccc4C)cc2)[C@@H]3CO)cc1,-2,8,0,0
CCN(CC(=O)NCc1cccs1)C(=O)/C=C/c1cc(OC)ccc1OC,-6,-3,0,-1
O=C(CCN1C(=O)/C(=C/c2cccs2)SC1=S)Nc1ccccc1O,18,-1,0,30*
CNC[C@H]1Oc2ccc(NS(=O)(=O)c3ccc(OC)cc3)cc2CC(=O)N([C@@H](C)CO)C[C@@H]1C,-2,7,-1,60*
COc1ccc(Br)cc1/C=N/NC(=O)C(c1ccncc1)N1CCOCC1 (stereo not drawn),-4,98*,0,.
CO[C@H]1CN(C)C(=O)c2cc(NC(=O)c3ccc(Oc4ccccc4)cc3)ccc2OC[C@@H](C)NC[C@H]1C,2,26*,0,0
C[C@H](CO)N1C[C@H](C)[C@@H](CN(C)CC2CCCCC2)Oc2ccc(NC(=O)C3CC3)cc2C1=O,-15,20,-1,.
Nc1nc2c(ncn2[C@@H]2O[C@H](CNCc3cnc(N4CCOCC4)s3)[C@@H](O)[C@H]2O)c(=O)[nH]1,-3,11,0,1
COc1ccc2c3c([nH]c2c1)[C@@H](CO)N(C(=O)c1ccccc1)CC31CCN(C)CC1,4,31*,1,0
CC(C)NC(=O)N(C)C[C@H]1Oc2ncc(C#Cc3ccncc3)cc2C(=O)N([C@@H](C)CO)C[C@H]1C,-6,3,0,0
CS(=O)(=O)N1CC2(C1)[C@H](c1ccccc1)[C@H](CO)N2Cc1ccccc1,-38,-7,0,0
N#C[C@@H]1[C@@H](c2ccc(C#Cc3ccccc3F)cc2)[C@@H](CO)N1C(=O)C1CCC1,-3,51*,0,0
CCN(C(=O)N(CC)c1ccccc1)c1ccccc1,1,20*,.,.
O=C(C1CCCC1)N1CC[C@@H]2[C@H](CO)Nc3ccc(C#Cc4ccc(F)cc4)cc3[C@@H]21,23,6,0,54*
Cc1oc2c(C)c3oc(=O)c(CCC(=O)NCCCN4CCOCC4)c(C)c3cc2c1C,3,?,.,.
O=S(=O)(NCc1csc(-c2cccs2)n1)c1ccc(Cl)cc1,-12,2,0,52*
SMILES,S100A4 MyoIIA,DENV2 CPE,Xi reactivation,E-selectin induc
C[C@H](CO)N1C[C@H](C)[C@H](CN(C)Cc2ccc(Oc3ccccc3)cc2)Oc2ccc(NC(=O)CCCCCC(=O)Nc3ccccc3N)cc2CC1=O,4,7,1,50*
Cc1noc(C)c1S(=O)(=O)Nc1ccc2c(c1)C(=O)N([C@H](C)CO)C[C@@H](C)[C@H](CN(C)Cc1ccncc1)O2,1,-11,-1,57*
CO[C@H]1CN(C)C(=O)c2cc(NS(C)(=O)=O)ccc2OC[C@H](C)N(C(=O)CN(C)C)C[C@@H]1C,13,64*,0,0
Cc1ccnc(NC(=O)COC(=O)C23CC4CC(CC(C4)C2)C3)n1,0,5,0,0
C[C@@H]1CN([C@H](C)CO)C(=O)c2cc(NS(=O)(=O)c3ccccc3)ccc2O[C@H]1CN(C)Cc1ccc2c(c1)OCO2,15,2,0,?
Cc1ccc(S(=O)(=O)N(C)C[C@@H]2Oc3ccc(NC(=O)Nc4ccc(C(F)(F)F)cc4)cc3C(=O)N([C@H](C)CO)C[C@H]2C)cc1,-8,-9,0,2
N#C[C@@H]1[C@H](c2ccc(-c3ccccc3F)cc2)[C@@H](CO)N1C(=O)C1CC1,0,37*,0,0
C[C@@H]1CN([C@@H](C)CO)C(=O)c2cc(C#CC3CCCCC3)cnc2O[C@@H]1CN(C)S(=O)(=O)c1ccc(F)cc1,-4,4,0,0
C[C@@H]1CN([C@@H](C)CO)C(=O)c2cccc(NC(=O)Nc3ccccc3)c2O[C@@H]1CN(C)CC1CCCCC1,5,36*,0,0
O=C(N[C@H]1CC[C@H](CCNC(=O)C2CCCC2)O[C@@H]1CO)c1ccncc1,-2,25*,0,0
CC(=O)n1cc(CO)c2ccccc21,2,35*,.,.
CC(C)(C)NC(=O)C(c1ccccc1)n1c(=O)c(-c2ccco2)nc2ccccc21 (stereo not drawn),-6,?,0,1
COc1ccc(NC(=O)N(C)C[C@H]2OCCCC[C@H](C)Oc3ccc(NS(=O)(=O)c4cn(C)cn4)cc3C(=O)N([C@@H](C)CO)C[C@H]2C)cc1,-3,?,0,0
CN(C)C(=O)[C@@H]1[C@@H](CO)[C@@H]2Cn3c(ccc(/C=C/c4ccccc4)c3=O)[C@@H]2N1CC1CC1,-1,-2,0,0
COc1ccc([N+](=O)[O-])cc1NC(=O)/C=C/C(=O)O,0,66*,1,.

# Bioassay records deposited in PubChem BioAssay by Broad Institute.
